This is a sample that favours compounds with a hit; in the whole collection about 1.8% have one here.
DDE Tn7 FP inh: inhibitors of Tn7 peptide binding to fibrin DD(E), primary screen, biochemical, fluorescence polarization, human fibrin, Tn7 probe | AID 720508, 2013 | inhibition, % at 8.3 µM | Fibrinogen beta chain (Homo sapiens), P02675 | 0.13% of 370,000 active | FP displacement of FITC-Tn7 peptide from fibrin DD(E); 0% = median of compound wells per plate;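 active means inhibition above the mean of compounds falling within the control limits plus 3 SD of them, cut at about 14% in these data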;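 further: 0% = plate median of compound wells and 100% = 10 µM Aha-Tn7 peptide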
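System: human fibrin DD(E); quantity: Fibrin-DD(E) at 2 µM final; also added: fluorescent Tn7 probe at 0.1 µM; compound dosing: single nominal test concentration of 8.3 µM per compound; schedule: 10 min preincubation, 3 h with tracer, room temperature; detection: fluorescence polarization of the labelled Tn7 tracer; repeats: one replicate per compound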
Tn6 DDE FP: inhibitors of Tn6 peptide binding to fibrin DD(E), primary screen, biochemical, fluorescence polarization, human fibrin, Tn6 probe; 0.21% of 370,000 active; Fibrin DD(E) TRITC-Tn6 fluorescence polarization displacement; inhibition, % at 8.3 µM;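 active means inhibition above a per-campaign cutoff: mean of compounds within control limits plus 3 SD, cut at about 15% in these data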;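 further: 0% = median of all compound wells on the plate and 100% = blocking peptide control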
TCR CD3 inh: inhibitors of human TCR-CD3 interaction, primary screen, biochemical, fluorescence, TAMRA-labeled TCR probe. T-cell receptor (TCR). inhibition, % at 9.4 µM. 0.37% of 360,000 active. AID 651800, 2012;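 further: recombinant mutant TCR 2C K166C tagged with TAMRA read by polarization; 0% = receptor in buffer alone and 100% = receptor with positive control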
SIAE inh: human SIAE inhibitors, primary screen, biochemical, fluorescence polarization, FP-Rh probe, 1536-well HTS; Sialate O-acetylesterase (Homo sapiens), Q9HAT2; SIAE FP-Rh probe binding; inhibition, % at 9.66 µM; 0.69% of 370,000 active; AID 1053197, 2014;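 active means inhibition above a cutoff: mean of compounds within the control limits plus 3 SD of those, cut at about 17% in these data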;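 further: 0% = plate median of compound wells and 100% = probe without SIAE protein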
HTRA1 inhibitor: HTRA1 serine protease inhibitors, primary screen, biochemical, fluorescence polarization, HTS; 0.5% of 340,000 active; inhibition, % at 5.96 µM; recombinant HTRA1, FP-rhodamine activity-based probe; AID 504803, 2011; in the data active means inhibition above about 36%;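 further: 0% = enzyme with DMSO and 100% = wells lacking enzyme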
ABHD4 inh: ABHD4 inhibitors, primary screen, biochemical, fluorescence polarization, mouse | purified mABHD4, FP-Rh probe fluorescence polarization | inhibition, % at 8.92 µM | 0.54% of 370,000 active;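 active means inhibition exceeding the mean over every tested compound plus 3 SD, cut at about 30% in these data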;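 further: 0% = plate median of compound wells and 100% = S159A mutant with DMSO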
Target sequence (Q8VD66 whole entry, looked up): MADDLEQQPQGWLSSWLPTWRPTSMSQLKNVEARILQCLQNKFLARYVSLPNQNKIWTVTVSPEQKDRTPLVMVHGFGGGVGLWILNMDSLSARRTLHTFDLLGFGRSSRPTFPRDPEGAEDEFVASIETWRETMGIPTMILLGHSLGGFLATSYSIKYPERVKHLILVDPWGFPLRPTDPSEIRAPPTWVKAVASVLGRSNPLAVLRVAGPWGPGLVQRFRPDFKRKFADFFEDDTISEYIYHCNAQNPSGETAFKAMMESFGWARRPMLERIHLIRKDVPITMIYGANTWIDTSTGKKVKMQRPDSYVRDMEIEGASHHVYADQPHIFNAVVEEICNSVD
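system = mouse ABHD4 enzyme, wild type | medium = HEPES pH 7.0, NaCl, Pluronic buffer | also added = FP-Rh probe | incubation = Enzyme–compound pre-incubation 45 min, then probe 60 min, both 25 °C | technique = fluorescence polarization, excitation 525 nm, emission 598 nm, BODIPY TMR filters | controls = S159A mutant high control, sample median low control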
HTRA1 inh conf: HTRA1 protease inhibitors, retest, confirmation, biochemical, fluorescence polarization; recombinant HTRA1, FP-rhodamine activity-based probe; shares compounds with HTRA1 inhibitor; 66% of 1,600 active; inhibition, % at 5.96 µM;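 active means mean inhibition over three repeats above a set limit taken from the earlier primary screen, cut at about 37% in these data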;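 further: 0% = HTRA1 with DMSO and 100% = wells lacking HTRA1; inhibitors block probe binding so polarization drops and inhibition rises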
BSA probe FL: compounds interfering with TAMRA-BSA probe, counter-screen for TCR-CD3 interaction inhibitor project, biochemical, fluorescence, TAMRA-labeled BSA | shares compounds with TCR CD3 inh | inhibition, % at 9.4 µM | 10% of 1,200 active | TAMRA-labeled BSA probe fluorescence counterscreen; in the data active means inhibition above about 23%;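 further: 0% = buffer low control and 100% = reference high control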
TCR-CD3 inh conf: TCR-CD3 interaction inhibitors, retest, confirmation, biochemical, fluorescence, TAMRA-labeled TCR probe. shares compounds with TCR CD3 inh. TAMRA-labeled TCR probe fluorescence binding assay. inhibition, % at 9.4 µM. 48% of 1,200 active. AID 652036, 2013
Starred values were filed as active, the others as inactive; x = not tested or not shown; + = active, no number. Unless noted, no stated cut-off is given here; in the data, active means inhibition above about 19%; inactive means the rest.

SMILES	DDE Tn7 FP inh	Tn6 DDE FP	TCR CD3 inh	SIAE inh	HTRA1 inhibitor	ABHD4 inh	HTRA1 inh conf	BSA probe FL	TCR-CD3 inh conf
COc1cc2c(cc1OC)C(=O)C(Br)CC2 (stereo not drawn)	x	x	x	x	42.5*	x	5.5	x	x
COc1ccc2nc(C)cc(SCC(=O)N/N=C/c3ccc(O)c(O)c3)c2c1	7.0	1.1	40.1*	-5.0	38.0*	18.0	59.4*	-14.7	70.6*
COc1ccccc1N1CCN(C(=O)CSc2nnnn2C2CC2)CC1	-0.4	-7.2	3.0	0.9	2.4	1.5	x	x	x
COc1ccccc1CCNC(C)CCc1ccc(O)cc1 (stereo not drawn)	-0.2	-3.5	0.2	0.1	10.6	-0.2	x	x	x
Cc1ccc(-c2nc3c(c(=O)[nH]c(=O)n3Cc3ccccc3)n2Cc2ccccc2)o1	-3.5	-4.2	6.6	-5.6	-42.0	-6.1	x	x	x
COC(=O)c1cc2c(c3c4cc(F)ccc4n(S(=O)(=O)c4cccc(C)c4)c13)C(=O)N(c1ccc(OC)cc1)C2	-1.9	2.7	-10.9	3.2	x	1.2	x	x	x
O=C(CCN1C(=O)/C(=C/c2ccccc2Cl)SC1=S)NNC(=O)c1ccccc1O	-10.0	0.4	43.1*	-1.6	55.0*	-2.3	70.2*	2.5	34.4*
Cc1cnc(CN(C)C(=O)c2ccc3oc(Cc4ccccc4)nc3c2)[nH]1	-3.4	8.3	8.1	2.1	1.6	-1.8	x	x	x
CCc1ccc(Nc2ccc(C(N)=O)cc2[N+](=O)[O-])cc1	-10.3	-6.8	-1.0	-2.9	-2.0	0.9	x	x	x
CCc1cc2c(nc1CC)CCCN2S(=O)(=O)c1ccc(C(F)(F)F)cc1	3.5	8.3	-0.4	4.3	x	-3.0	x	x	x
COc1ccc(CCNc2ncnc3cc(OC)c(OC)cc23)cc1OC	8.3	2.2	-7.5	-6.2	-1.1	-2.2	x	x	x
O=c1cc(CN2CCN(Cc3ccccc3)CC2)c2ccc(O)c(O)c2o1	7.8	-3.5	11.0	1.2	60.8*	19.4	69.6*	x	x
CN(C)c1ccc(/C=C/c2ccc3ccccc3[n+]2C)cc1	-2.5	14.4	-9.6	-99.2	-47.6	-143.6	x	x	x
CCCCC1=CC2=CC(=O)C(C)(OC(=O)CC)C(=O)C2=CN1CCc1c[nH]c2ccccc12 (stereo not drawn)	-5.0	-1.9	4.3	5.6	50.9*	15.1	36.3*	x	x
O=C(O)C1Nc2c(O)cc(Cl)c([N+](=O)[O-])c2C2C=CCC12 (stereo not drawn)	2.9	-2.9	91.0*	52.9*	65.8*	61.0*	62.9*	-18.7	50.6*
CC1=Nc2cccc3cccc(c23)N1	-5.3	-3.7	38.9*	11.6	42.5*	26.5	17.9	44.5*	22.7*
C/C(=N\NC(=O)c1ccc(-c2ccccc2)cc1)C1C(=O)c2ccccc2C1=O	1.5	-11.7	29.2*	8.7	36.4*	21.9	58.2*	-7.1	38.2*
CCc1nc2ccc(C(=O)NCCc3ccco3)cc2nc1CC	x	x	x	x	7.8	x	x	x	x
COC1=CC(=O)OC(c2ccccc2C(F)(F)F)C1 (stereo not drawn)	7.3	5.4	6.1	6.7	x	0.2	x	x	x
O=C(Nc1ccc(Nc2ccccc2)cc1)c1ccco1	7.9	5.4	-4.2	5.9	38.4*	11.9	33.9	x	x
CCN(CC)S(=O)(=O)c1cccc(C(=O)N/N=C2\CC(=O)CC(C)(C)C2)c1	6.4	0.3	-2.5	1.6	8.3	1.9	x	x	x
C/C(N=Nc1nc2ccccc2s1)=N\Nc1ccccc1O	-7.7	-11.6	6.5	10.0	67.6*	28.0	73.6*	x	x
Oc1c(C(Nc2nccs2)c2ccc(C(F)(F)F)cc2)ccc2cccnc12 (stereo not drawn)	-2.7	0.8	5.0	-0.9	43.5*	6.6	53.7*	x	x
COc1ccc(-c2cc(-c3nnc(SCC(=O)Nc4ccccc4-c4ccccc4)n3N)[nH]n2)cc1	4.4	-11.0	x	-21.8	x	-13.1	x	x	x
O=C(NC1CCCC1)C1(C(=O)C2CC2)CC(c2ccccc2C(F)(F)F)=NO1 (stereo not drawn)	-4.7	-4.0	x	12.5	x	-4.8	x	x	x
SMILES	DDE Tn7 FP inh	Tn6 DDE FP	TCR CD3 inh	SIAE inh	HTRA1 inhibitor	ABHD4 inh	HTRA1 inh conf	BSA probe FL	TCR-CD3 inh conf
C/C(CC(=O)Nc1ccccn1)=N\NC(=O)c1ccccc1O	-2.1	5.7	45.2*	11.5	55.5*	16.7	26.0	23.3*	37.5*
Cc1ccc(/C=C2\SC(=S)N(CCCC(=O)NNC(=O)c3ccccc3O)C2=O)cc1	2.0	-0.8	33.3*	7.8	37.4*	8.6	53.2*	-3.5	21.8*
O=C(N/N=C/c1ccc(O)cc1O)c1ccc(CN2C(=O)c3cccc4cccc2c34)cc1	-0.1	-25.0	27.4*	-14.8	37.5*	-94.5	32.0	-35.0	29.9*
Cc1onc(-c2ccc(Cl)cc2)c1-c1ccn(S(=O)(=O)c2cccc(Cl)c2)n1	-1.3	-2.2	x	-5.9	x	-9.1	x	x	x
O=C(N1CCOCC1)N1CC[C@H]2[C@H](CCCN2Cc2ccccc2)C1	4.1	8.7	x	0.4	x	-1.9	x	x	x
COc1cccc(/C=C2/SC(=S)N(CC(=O)NNC(=O)c3ccccc3O)C2=O)c1	-2.6	7.3	25.3*	-80.6	46.1*	-6.0	7.7	-6.3	46.1*
O=C(N/N=C\c1ccc([N+](=O)[O-])s1)c1cncc(Br)c1	-0.5	12.8	-2.4	-6.3	56.2*	1.8	52.0*	x	x
CC(=O)Nc1ccc(S(=O)(=O)NCC2CCN(C(=O)C(=O)c3cccs3)CC2)cc1	-1.8	4.1	6.6	-2.8	x	4.0	x	x	x
Cc1ccc(/C=C2\SC(=S)N(CCC(=O)NNC(=O)c3ccccc3O)C2=O)cc1	8.0	-2.0	29.0*	6.3	38.0*	12.8	58.6*	-8.8	32.6*

Compound activity: PubChem BioAssay, The Scripps Research Institute Molecular Screening Center
